Source: ChEMBL document CHEMBL4033712, “Synthesis and biological evaluation of new C-12(α/β)-(N-) sulfamoyl-phenylamino-14-deoxy-andrographolide derivatives as potent anti-cancer agents” (Bioorg Med Chem Lett, 2017)

Assays:
Type in all cases: functional
[1] = test system: CCRF-CEM; assay: Growth inhibition of human CCRF-CEM cells incubated for 48 hrs by sulforhodamine B assay; settings: for CC50: read-out: LC50 (the source's name)
Method in brief: (§1)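 NCI-60 five-dose screen at 0.01, 0.1, 1, 10 and 100 µM, 48 h incubation, sulforhodamine B end point. GI50 (50% decrease in net growth), TGI (total growth inhibition) and LC50 (net 50% loss of initial cells) taken from log concentration versus % growth inhibition curves.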

[2] = test system: SF-295; assay: Growth inhibition of human SF295 cells incubated for 48 hrs by sulforhodamine B assay; settings: SF-295, 48 h; for CC50: read-out: LC50 (the source's name)
Method in brief: (§2)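 NCI 60 human tumour cell line panel, five-dose study at 0.01, 0.1, 1, 10 and 100 µM, 48 h incubation. Sulforhodamine B protein-binding dye end point. GI50 (50% decrease in net cell growth), TGI (total growth inhibition) and LC50 (net 50% loss of initial cells) read from log concentration versus % growth inhibition curves.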

[3] = test system: UACC-62; assay: Growth inhibition of human UACC62 cells incubated for 48 hrs by sulforhodamine B assay; settings: UACC-62, 48 h; for CC50: read-out: LC50 (the source's name); method in brief: as §2
[4] = test system: A549; assay: Growth inhibition of human A549/ATCC cells incubated for 48 hrs by sulforhodamine B assay; settings: A549, 48 h; for CC50: read-out: LC50 (the source's name); method in brief: as §1
[5] = test system: KM12; assay: Growth inhibition of human KM12 cells incubated for 48 hrs by sulforhodamine B assay; settings: KM12, 48 h; for CC50: read-out: LC50 (the source's name); method in brief: as §1
[6] = test system: TK-10; assay: Growth inhibition of human TK10 cells incubated for 48 hrs by sulforhodamine B assay; settings: TK-10, 48 h; for CC50: read-out: LC50 (the source's name); method in brief: as §2
[7] = test system: NCI-H226; assay: Growth inhibition of human NCI-H226 cells incubated for 48 hrs by sulforhodamine B assay; settings: NCI-H226, 48 h; method in brief: as §1
[8] = test system: MDA-MB-468; assay: Growth inhibition of human MDA-MB-468 cells incubated for 48 hrs by sulforhodamine B assay; settings: MDA-MB-468, 48 h; method in brief: as §1
[9] = test system: NCI/ADR-RES; assay: Growth inhibition of human NCI/ADR-RES cells incubated for 48 hrs by sulforhodamine B assay; method in brief: as §1
[10] = test system: SK-OV-3; assay: Growth inhibition of human SKOV3 cells incubated for 48 hrs by sulforhodamine B assay; settings: SK-OV-3, 48 h; for CC50: read-out: LC50 (the source's name); method in brief: as §2
[11] = test system: SF-539; assay: Anticancer activity against human SF539 cells assessed as cell growth at 10 uM after 48 hrs by sulforhodamine B assay relative to control; settings: SF-539, 48 h, read-out: Activity
Method in brief: (§3)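 Single-dose NCI-60 panel screen: compound added at 10 µM and the culture incubated 48 h. The end point was read by protein staining with sulforhodamine B. The value is percent growth of treated cells relative to untreated control cells, reported as a mean graph across the panel.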

[12] = test system: NCI-H23; assay: Growth inhibition of human NCI-H23 cells incubated for 48 hrs by sulforhodamine B assay; settings: NCI-H23, 48 h; for CC50: read-out: LC50 (the source's name); method in brief: as §1
[13] = test system: CAKI-1; assay: Growth inhibition of human Caki1 cells incubated for 48 hrs by sulforhodamine B assay; settings: CAKI-1, 48 h; for CC50: read-out: LC50 (the source's name); method in brief: as §1
[14] = test system: NCI-H460; assay: Growth inhibition of human NCI-H460 cells incubated for 48 hrs by sulforhodamine B assay; settings: NCI-H460, 48 h; for CC50: read-out: LC50 (the source's name); method in brief: as §1
[15] = test system: HL-60(TB); assay: Growth inhibition of human HL-60(TB) cells incubated for 48 hrs by sulforhodamine B assay; settings: HL-60, 48 h; for CC50: read-out: LC50 (the source's name)
Method in brief: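 NCI-60 five-dose screen at 0.01, 0.1, 1, 10 and 100 µM for 48 h, sulforhodamine B read-out. GI50 taken from log concentration versus % growth inhibition curves as the concentration giving 50% decrease in net cell growth.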

[16] = test system: PC-3; assay: Growth inhibition of human PC3 cells incubated for 48 hrs by sulforhodamine B assay; settings: PC-3, 48 h; for CC50: read-out: LC50 (the source's name); method in brief: as §1
[17] = test system: MOLT-4; assay: Growth inhibition of human MOLT4 cells incubated for 48 hrs by sulforhodamine B assay; settings: MOLT-4, 48 h; for CC50: read-out: LC50 (the source's name); method in brief: as §1
[18] = test system: UACC-257; assay: Growth inhibition of human UACC257 cells incubated for 48 hrs by sulforhodamine B assay; settings: UACC-257, 48 h; for CC50: read-out: LC50 (the source's name); method in brief: as §2
[19] = test system: SN12C; assay: Growth inhibition of human SN12C cells incubated for 48 hrs by sulforhodamine B assay; settings: for CC50: read-out: LC50 (the source's name); method in brief: as §2
[20] = test system: HOP-92; assay: Anticancer activity against human HOP92 cells assessed as cell growth at 10 uM after 48 hrs by sulforhodamine B assay relative to control; settings: HOP-92, 48 h, read-out: Activity; method in brief: as §3
[21] = test system: SR; assay: Growth inhibition of human SR cells incubated for 48 hrs by sulforhodamine B assay; settings: for CC50: read-out: LC50 (the source's name); method in brief: as §2
[22] = test system: HOP-62; assay: Growth inhibition of human HOP62 cells incubated for 48 hrs by sulforhodamine B assay; settings: HOP-62, 48 h; for CC50: read-out: LC50 (the source's name); method in brief: as §1
[23] = test system: EKVX; assay: Growth inhibition of human EKVX cells incubated for 48 hrs by sulforhodamine B assay; settings: for CC50: read-out: LC50 (the source's name); method in brief: as §1
[24] = test system: MDA-MB-435; assay: Growth inhibition of human MDA-MB-435 cells incubated for 48 hrs by sulforhodamine B assay; settings: MDA-MB-435, 48 h; for CC50: read-out: LC50 (the source's name); method in brief: as §1
[25] = test system: HCT-15; assay: Growth inhibition of human HCT15 cells incubated for 48 hrs by sulforhodamine B assay; settings: HCT-15, 48 h; for CC50: read-out: LC50 (the source's name); method in brief: as §1
[26] = test system: DU-145; assay: Growth inhibition of human DU145 cells incubated for 48 hrs by sulforhodamine B assay; settings: DU-145, 48 h; for CC50: read-out: LC50 (the source's name); method in brief: as §1
[27] = test system: MDA-MB-231; assay: Growth inhibition of human MDA-MB-231 cells incubated for 48 hrs by sulforhodamine B assay; settings: MDA-MB-231, 48 h; method in brief: as §1

C=C1CC[C@@H]2[C@](C)(COC(C)=O)[C@H](OC(C)=O)CC[C@@]2(C)[C@H]1CC(Nc1ccc(S(=O)(=O)Nc2ncccn2)cc1)C1=CCOC1=O (stereo not given in full)
GI50 [1]: 730 nM
TGI [1]: 3.41 µM
CC50 [1]: > 100 µM
GI50 [2]: 6.07 µM
TGI [2]: 18.7 µM
CC50 [2]: 44.6 µM
GI50 [3]: 1110 nM
TGI [3]: 2.56 µM
CC50 [3]: 5.91 µM
GI50 [4]: 3.18 µM
TGI [4]: 9.98 µM
CC50 [4]: 34.6 µM
GI50 [5]: 2330 nM
TGI [5]: 5.54 µM
CC50 [5]: 17.8 µM
GI50 [6]: 2770 nM
TGI [6]: 6.03 µM
CC50 [6]: 18.3 µM
GI50 [7]: 1630 nM
TGI [7]: 3.57 µM
GI50 [8]: 1330 nM
TGI [8]: 3.57 µM
GI50 [9]: 1830 nM
LC50 (concentration giving net 50% loss of initial cells) [9]: > 100 µM
TGI [9]: 5.28 µM
GI50 [10]: 6.27 µM
TGI [10]: 18.3 µM
CC50 [10]: 42.8 µM
growth at 10 µM [11]: -69%
GI50 [12]: 2110 nM
TGI [12]: 5.38 µM
CC50 [12]: 26.7 µM
GI50 [13]: 1740 nM
TGI [13]: 4.04 µM
CC50 [13]: 9.39 µM
GI50 [14]: 1980 nM
TGI [14]: 4.06 µM
CC50 [14]: 8.32 µM
GI50 [15]: 1300 nM
TGI [15]: 3.64 µM
CC50 [15]: > 100 µM
GI50 [16]: 2110 nM
TGI [16]: 5.07 µM
CC50 [16]: 17.5 µM
GI50 [17]: 2270 nM
TGI [17]: 8.37 µM
CC50 [17]: > 100 µM
GI50 [18]: 2340 nM
TGI [18]: 6.07 µM
CC50 [18]: 21.9 µM
GI50 [19]: 430 nM
TGI [19]: 1.96 µM
CC50 [19]: 5.82 µM
growth at 10 µM [20]: 56.3%
GI50 [21]: 310 nM
TGI [21]: 17.2 µM
CC50 [21]: > 100 µM
GI50 [22]: 3.02 µM
TGI [22]: 6.44 µM
CC50 [22]: 21.5 µM
GI50 [23]: 8.18 µM
TGI [23]: 20.6 µM
CC50 [23]: 45.6 µM
GI50 [24]: 1580 nM
TGI [24]: 3.77 µM
CC50 [24]: 9.04 µM
GI50 [25]: 1210 nM
TGI [25]: 3.32 µM
CC50 [25]: 9.15 µM
GI50 [26]: 1620 nM
TGI [26]: 3.07 µM
CC50 [26]: 5.83 µM
GI50 [27]: 1950 nM
LC50 (concentration giving net 50% loss of initial cells) [27]: 7.91 µM
TGI [27]: 3.93 µM

C=C1CC[C@@H]2[C@](C)(COC(C)=O)[C@H](OC(C)=O)CC[C@@]2(C)[C@H]1CC(Nc1ccc(S(=O)(=O)Nc2cc(C)on2)cc1)C1=CCOC1=O (stereo not given in full)
GI50 [1]: 470 nM
TGI [1]: 2.71 µM
CC50 [1]: > 100 µM
GI50 [2]: 8.13 µM
TGI [2]: 21 µM
CC50 [2]: 47.7 µM
GI50 [3]: 2130 nM
TGI [3]: 7.06 µM
CC50 [3]: 30.5 µM
GI50 [4]: 4.75 µM
TGI [4]: 15.4 µM
CC50 [4]: 42.2 µM
GI50 [5]: 1830 nM
TGI [5]: 3.69 µM
CC50 [5]: 7.42 µM
GI50 [6]: 3040 nM
TGI [6]: 7.11 µM
CC50 [6]: 23.8 µM
GI50 [7]: 1810 nM
TGI [7]: 3.85 µM
GI50 [8]: 1490 nM
TGI [8]: 3.29 µM
CC50 ([8]; read-out: LC50 (the source's name)): 7.27 µM
GI50 [9]: 2410 nM
LC50 (concentration giving net 50% loss of initial cells) [9]: > 100 µM
TGI [9]: 12 µM
GI50 [10]: 11 µM
TGI [10]: 23.1 µM
CC50 [10]: 48.6 µM
growth at 10 µM [11]: 6.3%
GI50 [12]: 2310 nM
TGI [12]: 5.9 µM
CC50 [12]: 31.4 µM
GI50 [13]: 4140 nM
TGI [13]: 14.7 µM
CC50 [13]: 38.6 µM
GI50 [14]: 2350 nM
TGI [14]: 5.7 µM
CC50 [14]: 27.7 µM
GI50 [15]: 1390 nM
TGI [15]: 3.69 µM
CC50 [15]: 9.82 µM
GI50 [16]: 1980 nM
TGI [16]: 4.31 µM
CC50 [16]: 9.4 µM
GI50 [17]: 2120 nM
TGI [17]: 6.39 µM
CC50 [17]: > 100 µM
GI50 [18]: 2950 nM
TGI [18]: 6.19 µM
CC50 [18]: 18.7 µM
GI50 [19]: 1730 nM
TGI [19]: 4.52 µM
CC50 [19]: 20.7 µM
GI50 [21]: 370 nM
TGI [21]: 3.36 µM
CC50 [21]: > 100 µM
GI50 [22]: 8.88 µM
TGI [22]: 22.9 µM
CC50 [22]: 56.9 µM
GI50 [23]: 11 µM
TGI [23]: 25.9 µM
CC50 [23]: 60.8 µM
GI50 [24]: 1740 nM
TGI [24]: 4.37 µM
CC50 [24]: 12.5 µM
GI50 [25]: 1500 nM
TGI [25]: 3.83 µM
CC50 [25]: 9.74 µM
GI50 [26]: 2430 nM
TGI [26]: 6.53 µM
CC50 [26]: 23 µM
GI50 [27]: 2220 nM
LC50 (concentration giving net 50% loss of initial cells) [27]: 17.1 µM
TGI [27]: 5.11 µM
